Experiments:
[1] = tested on: Mus musculus; test: Antinociceptive activity in Swiss mouse assessed as inhibition of acetic acid-induced writhing response at 100 mg/kg, po dose administered 1 hr before acetic acid challenge measured for 30 mins; type: functional
Summary of the method: (§1)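 Swiss mice (25–35 g, either sex), fasted overnight, received compound orally in 0.5% methylcellulose or vehicle, with 8–10 per group. Testing started at 100 mg/kg with successive twofold dose reductions. Writhes were counted for 30 min after acetic acid injection. Percent inhibition of the writhing response was calculated versus vehicle controls (Student's t-test).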

[2] = tested on: Mus musculus; test: Antinociceptive activity in Swiss mouse assessed as inhibition of acetic acid-induced writhing response at 50 mg/kg, po dose administered 1 hr before acetic acid challenge measured for 30 mins; type: functional; summary of the method: as §1
[3] = tested on: Mus musculus; test: Antinociceptive activity in Swiss mouse assessed as inhibition of acetic acid-induced writhing response at 25 mg/kg, po dose administered 1 hr before acetic acid challenge measured for 30 mins; type: functional; summary of the method: as §1
[4] = tested on: Rattus norvegicus; test: Antiinflammatory activity against carrageenan-induced paw edema in Wistar rat at 100 mg/kg, po dose administered 1 hr before carrageenan challenge assessed after 3 hrs; type: functional
Summary of the method: (§2)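 Wistar rats (250–300 g, either sex), fasted overnight, dosed by oral gavage with the compound suspended in 0.5% methylcellulose. Controls received vehicle alone, with 8–10 animals per group. Dosing started at 100 mg/kg and was halved stepwise. Carrageenan (1%, 0.1 mL) was injected subplantar 1 h post-dose. Paw volume was measured by plethysmometer immediately and at 3 h, and % inhibition of swelling was calculated versus controls (Student's t-test).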

[5] = tested on: Rattus norvegicus; test: Antiinflammatory activity against carrageenan-induced paw edema in Wistar rat at 50 mg/kg, po dose administered 1 hr before carrageenan challenge assessed after 3 hrs; type: functional; summary of the method: as §2
[6] = tested on: Rattus norvegicus; test: Antiinflammatory activity against carrageenan-induced paw edema in Wistar rat at 25 mg/kg, po dose administered 1 hr before carrageenan challenge assessed after 3 hrs; type: functional; summary of the method: as §2
[7] = tested on: Rattus norvegicus; test: Antiinflammatory activity against carrageenan-induced paw edema in Wistar rat at 12.5 mg/kg, po dose administered 1 hr before carrageenan challenge assessed after 3 hrs; type: functional; summary of the method: as §2
[8] = tested on: Rattus norvegicus; test: Antiinflammatory activity against carrageenan-induced paw edema in Wistar rat at 6.25 mg/kg, po dose administered 1 hr before carrageenan challenge assessed after 3 hrs; type: functional; summary of the method: as §2
[9] = tested on: Rattus norvegicus; test: Antiinflammatory activity against carrageenan-induced paw edema in Wistar rat at 3.12 mg/kg, po dose administered 1 hr before carrageenan challenge assessed after 3 hrs; type: functional
[10] = tested on: Mus musculus; test: Sedative activity in Swiss mouse assessed as inhibition of spontaneous locomotor activity at 100 mg/kg, po dose measured for every 5 mins during 60 to 90 mins; type: organism-based; set-up: dose 100 mg/kg, route oral
Summary of the method: (§3)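 Fasted Swiss mice (25–35 g, either sex) were given compound orally in 0.5% methylcellulose or vehicle. Each mouse was placed alone in a photobeam-type activity cage, with counts recorded every 5 min for 90 min. Pulses from the final 30 min were scored, with testing run 9:00–13:00. Percent inhibition was calculated versus controls (Student's t-test).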

[11] = tested on: Mus musculus; test: Antinociceptive activity in Swiss mouse assessed as inhibition of acetic acid-induced writhing response at 12.5 mg/kg, po dose administered 1 hr before acetic acid challenge measured for 30 mins; type: functional; summary of the method: as §1
[12] = tested on: Mus musculus; test: Sedative activity in Swiss mouse assessed as inhibition on spontaneous locomotor activity at 25 mg/kg, po measured for every 5 mins during 60 to 90 mins; type: functional, organism-based; set-up: dose 25 mg/kg, route oral; summary of the method: as §3
[13] = tested on: Mus musculus; test: Sedative activity in Swiss mouse assessed as inhibition on spontaneous locomotor activity at 12.5 mg/kg, po dose measured for every 5 mins during 60 to 90 mins; type: ADME, organism-based; set-up: dose 12.5 mg/kg, route oral; summary of the method: as §3
[14] = tested on: Mus musculus; test: Antinociceptive activity in Swiss mouse assessed as inhibition of acetic acid-induced writhing response at 200 mg/kg, po dose administered 1 hr before acetic acid challenge measured for 30 mins; type: functional
[15] = tested on: Rattus norvegicus; test: Antiinflammatory activity against carrageenan-induced paw edema in Wistar rat at 200 mg/kg, po dose administered 1 hr before carrageenan challenge assessed after 3 hrs; type: functional
[16] = tested on: Rattus norvegicus; test: Acute gastrolesivity in Wistar rat assessed as appearance of gastric lesions at 200 mg/kg, po after 5 hrs; type: toxicity, organism-based, Stomach; set-up: dose 200 mg/kg, route oral; conditions: in vivo
Summary of the method: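 Wistar rats (250–300 g, either sex), fasted overnight, given the compound orally at 200 mg kg-1 as a suspension in 0.5% methylcellulose by gavage (1 mL/100 g); 8 rats per compound. Stomachs were fixed in 2% formalin, opened along the greater curvature, and examined under a stereomicroscope by a blinded observer. The result is the number of rats with gastric damage over the number treated.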

[17] = tested on: Mus musculus; test: Antinociceptive activity in Swiss mouse assessed as inhibition of acetic acid-induced writhing response at 6.25 mg/kg, po dose administered 1 hr before acetic acid challenge measured for 30 mins; type: functional; summary of the method: as §1
[18] = tested on: Mus musculus; test: Antinociceptive activity in Swiss mouse assessed as inhibition of acetic acid-induced writhing response at 3.12 mg/kg, po dose administered 1 hr before acetic acid challenge measured for 30 mins; type: functional
[19] = tested on: Mus musculus; test: Sedative activity in Swiss mouse assessed as inhibition on spontaneous locomotor activity at 6.25 mg/kg, po measured for every 5 mins during 60 to 90 mins; type: ADME, organism-based; set-up: dose 6.25 mg/kg, route oral; summary of the method: as §3

| Compound | inhibition in vivo at 100 mg/kg [1] | inhibition in vivo at 50 mg/kg [2] | inhibition in vivo at 25 mg/kg [3] | inhibition in vivo at 100 mg/kg [4] | inhibition in vivo at 50 mg/kg [5] | inhibition at 100 mg/kg [10] | also measured |
| --- | --- | --- | --- | --- | --- | --- | --- |
| CCN(CC)C(=O)c1c(N(C)CC)c2cccnc2n2c(C(C)C)nnc12 | 81% | 59% | 17% | 71% | 67% | 53% | inhibition in vivo at 25 mg/kg [6]: 65%; inhibition in vivo at 12.5 mg/kg [7]: 51%; inhibition in vivo at 6.25 mg/kg [8]: 42%; inhibition in vivo at 3.12 mg/kg [9]: 0% |
| CC(C)c1nnc2c(C(=O)N3CCCC3)c(N3CCN(C)CC3)c3cccnc3n12 | 100% | – | – | 0% | – | – | – |
| CCN(CC)C(=O)c1c(NC(C)C)c2cccnc2n2c(C(C)C)nnc12 | 83% | 54% | 33% | 81% | 75% | 98% | inhibition in vivo at 12.5 mg/kg [11]: 0%; inhibition in vivo at 25 mg/kg [6]: 75%; inhibition in vivo at 12.5 mg/kg [7]: 68%; inhibition in vivo at 6.25 mg/kg [8]: 15%; inhibition at 25 mg/kg [12]: 26%; inhibition at 12.5 mg/kg [13]: 0% |
| CCN(CC)C(=O)c1c(NCC(C)C)c2cccnc2n2c(C(C)C)nnc12 | 100% | 33% | – | 70% | 66% | 15% | inhibition in vivo at 200 mg/kg [14]: 100%; inhibition in vivo at 200 mg/kg [15]: 74%; inhibition in vivo at 25 mg/kg [6]: 61%; inhibition in vivo at 12.5 mg/kg [7]: 50%; inhibition in vivo at 6.25 mg/kg [8]: 27%; inhibition in vivo at 3.12 mg/kg [9]: 18%; Activity [16]: Non-toxic |
| CCC(CC)Nc1c(C(=O)N(CC)CC)c2nnc(C(C)C)n2c2ncccc12 | 91% | 75% | 58% | 50% | 47% | 97% | inhibition in vivo at 12.5 mg/kg [11]: 49%; inhibition in vivo at 6.25 mg/kg [17]: 36%; inhibition in vivo at 3.12 mg/kg [18]: 18%; inhibition in vivo at 25 mg/kg [6]: 47%; inhibition in vivo at 12.5 mg/kg [7]: 45%; inhibition in vivo at 6.25 mg/kg [8]: 11%; inhibition at 25 mg/kg [12]: 70%; inhibition at 12.5 mg/kg [13]: 92%; inhibition at 6.25 mg/kg [19]: 81% |
| CCN(CC)C(=O)c1c(N2CCN(C)CC2)c2cccnc2n2cnnc12 | 14% | – | – | 0% | – | – | – |
| CC(C)CNc1c(C(=O)N2CCCC2)c2nnc(C(C)C)n2c2ncccc12 | 60% | 64% | 29% | 0% | – | 5% | – |
| CCOC(=O)N1CCN(c2c(C(=O)N(CC)CC)c3nnc(C(C)C)n3c3ncccc23)CC1 | 100% | 75% | 53% | 0% | – | 83% | inhibition in vivo at 12.5 mg/kg [11]: 29%; inhibition at 25 mg/kg [12]: 96% |
| CCN(CC)C(=O)c1c(NN2CCN(C)CC2)c2cccnc2n2c(C(C)C)nnc12 | 17% | – | – | 0% | – | – | – |
| CCN(CC)C(=O)c1c(NCC(OC)OC)c2cccnc2n2c(C(C)C)nnc12 | 47% | 8% | – | 0% | – | 0% | – |
| CCNC(=O)c1c(N2CCN(C)CC2)c2cccnc2n2c(C(C)C)nnc12 | 79% | 24% | – | 0% | – | 80% | – |
| CCN(CC)C(=O)c1c(OC2CCN(C)CC2)c2cccnc2n2c(C(C)C)nnc12 | 87% | 35% | – | 18% | – | 65% | – |
| CCNc1c(C(=O)N(CC)CC)c2nnc(C(C)C)n2c2ccccc12 | 91% | 43% | 12% | 42% | 43% | 39% | inhibition in vivo at 25 mg/kg [6]: 24%; inhibition in vivo at 12.5 mg/kg [7]: 6% |
| CCN(CC)C(=O)c1c(NCC(C)C)c2ccccc2n2c(C(C)C)nnc12 | 88% | 29% | – | 0% | – | 14% | – |
| CCCCOc1c(C(=O)N(CC)CC)c2nnc(C(C)C)n2c2ncccc12 | 40% | 14% | – | 3% | – | 76% | – |
| CCN(CC)C(=O)c1c(OC(C)C)c2cccnc2n2c(C(C)C)nnc12 | 11% | – | – | 24% | 0% | – | – |
| CCN(CC)C(=O)c1c(OCC(C)C)c2cccnc2n2c(C(C)C)nnc12 | 26% | – | – | 0% | – | – | – |
| CCN(CC)C(=O)c1c(N2CCN(C)CC2)c2ccccc2n2c(C(C)C)nnc12 | 100% | 100% | 77% | 34% | 0% | 54% | inhibition in vivo at 12.5 mg/kg [11]: 14%; inhibition at 25 mg/kg [12]: 21% |
| CCN(CC)C(=O)c1c(N2CCN(C)CC2)c2ccccc2n2cnnc12 | 55% | 58% | 28% | 0% | – | 0% | – |
| CCNc1c(C(=O)N(CC)CC)c2nnc(C(C)C)n2c2ncccc12 | 100% | 20% | – | 63% | 63% | 13% | inhibition in vivo at 200 mg/kg [14]: 100%; inhibition in vivo at 200 mg/kg [15]: 65%; inhibition in vivo at 25 mg/kg [6]: 61%; inhibition in vivo at 12.5 mg/kg [7]: 35%; inhibition in vivo at 6.25 mg/kg [8]: 33%; inhibition in vivo at 3.12 mg/kg [9]: 9%; Activity [16]: Non-toxic |
| CCOc1c(C(=O)N(CC)CC)c2nnc(C(C)C)n2c2ncccc12 | 22% | – | – | 10% | – | – | – |
| CCN(CC)C(=O)c1c(N2CCN(C)CC2)c2cccnc2n2c(-c3ccccc3)nnc12 | 100% | 62% | 15% | 0% | – | 72% | – |
| CCc1nnc2c(C(=O)N(CC)CC)c(NCCC(C)C)c3cccnc3n12 | 98% | 75% | 15% | 41% | 41% | 95% | inhibition in vivo at 25 mg/kg [6]: 43%; inhibition in vivo at 12.5 mg/kg [7]: 29%; inhibition in vivo at 6.25 mg/kg [8]: 0% |
| CCN(CC)C(=O)c1c(OC2CCN(C)CC2)c2cccnc2n2cnnc12 | 45% | 20% | – | 0% | – | 55% | – |

From ChEMBL document CHEMBL1140964, “1,8-Naphthyridines VII. New substituted 5-amino[1,2,4]triazolo[4,3-a][1,8]naphthyridine-6-carboxamides and their isosteric analogues, exhibiting notable anti-inflammatory and/or analgesic activities, but no acute gastrolesivity” (Eur J Med Chem, 2008)
